Converted amounts (≈) assume the structure as drawn.
Legend:
[1] = system: Mycobacterium tuberculosis; experiment: Antimycobacterial activity against Mycobacterium tuberculosis CIP 103471 after 3 to 28 days by twofold dilution method; format: functional
How it was run: (§1)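 Twofold agar dilution in Middlebrook 7H11 with 10% OADC; plates held at 37 °C for 3 or 28 days. MIC is the lowest concentration giving complete inhibition of visible mycobacterial growth. Rifampin, streptomycin and BM521 served as references.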

[2] = Protection index, ratio of CC50 for Mycobacterium tuberculosis infected mouse J774A1 cells to MIC for Mycobacterium tuberculosis H37Rv ATCC 27294; format: functional, J774.A1
[3] = system: Mycobacterium tuberculosis; experiment: Antimycobacterial activity against Mycobacterium tuberculosis H37Rv ATCC 27294 after 3 to 28 days by twofold dilution method; format: functional; how it was run: as §1
[4] = system: Mycobacterium tuberculosis; experiment: Antimycobacterial activity against Mycobacterium tuberculosis H37Rv ATCC 27294 infected in mouse J774A1 cells assessed as reduction of bacterial growth at 0.5 ug/ml after 6 days relative to untreated control; format: functional, J774.A1; design: scale not given: the % may be the effect or the level left
[5] = system: Mycobacterium tuberculosis; experiment: Antimycobacterial activity against Mycobacterium tuberculosis H37Rv ATCC 27294 infected in mouse J774A1 cells assessed as reduction of bacterial growth at 0.25 ug/ml after 6 days relative to untreated control; format: functional, J774.A1; design: scale not given: the % may be the effect or the level left
[6] = system: Mycobacterium tuberculosis; experiment: Antimycobacterial activity against Mycobacterium tuberculosis H37Rv ATCC 27294 infected in mouse J774A1 cells assessed as reduction of bacterial growth at 1 ug/ml after 6 days relative to untreated control; format: functional, J774.A1; design: scale not given: the % may be the effect or the level left
[7] = system: Mycobacterium tuberculosis; experiment: Antimycobacterial activity against Mycobacterium tuberculosis H37Rv ATCC 27294 infected in mouse J774A1 cells assessed as reduction of bacterial growth at 0.125 ug/ml after 6 days relative to untreated control; format: functional, J774.A1; design: scale not given: the % may be the effect or the level left

| SMILES | MIC [1] | PI [2] | MIC [3] | Activity [4] | Activity [5] | Activity [6] | Activity [7] |
| --- | --- | --- | --- | --- | --- | --- | --- |
| COc1ccc(-n2c(-c3ccc(C(C)C)cc3)cc(CN3CCSCC3)c2C)cc1 | 0.5 µg/mL (≈ 1.19 µM) | 9.76 | 0.5 µg/mL (≈ 1.19 µM) | – | – | – | – |
| COc1ccccc1-c1cc(CN2CCSCC2)c(C)n1-c1ccc(F)cc1 | – | – | > 16 µg/mL | – | – | – | – |
| COc1ccc(-c2cc(CN3CCSCC3)c(C)n2-c2ccc(F)cc2)cc1 | – | >480 | 0.25 µg/mL (≈ 0.63 µM) | – | – | – | – |
| Cc1c(CN2CCSCC2)cc(-c2ccccc2C(F)(F)F)n1-c1ccc(F)cc1 | – | – | > 16 µg/mL | – | – | – | – |
| CSc1ccccc1-c1cc(CN2CCSCC2)c(C)n1-c1ccc(F)cc1 | 16 µg/mL (≈ 38.8 µM) | 1.39 | 16 µg/mL (≈ 38.8 µM) | – | – | – | – |
| CSc1ccccc1-n1c(-c2ccc(F)cc2)cc(CN2CCSCC2)c1C | 8 µg/mL (≈ 19.4 µM) | 4.2 | 8 µg/mL (≈ 19.4 µM) | – | – | – | – |
| CCc1ccc(-c2cc(CN3CCSCC3)c(C)n2-c2ccc(OC)cc2)cc1 | 0.5 µg/mL (≈ 1.23 µM) | 36.06 | 0.5 µg/mL (≈ 1.23 µM) | – | – | – | – |
| CCc1ccc(-n2c(-c3ccc(OC)cc3)cc(CN3CCSCC3)c2C)cc1 | 0.5 µg/mL (≈ 1.23 µM) | 63.04 | 0.25 µg/mL (≈ 0.615 µM) | – | – | – | – |
| CCCc1ccc(-n2c(-c3ccc(OC)cc3)cc(CN3CCSCC3)c2C)cc1 | 0.25 µg/mL (≈ 0.594 µM) | 49.12 | 0.25 µg/mL (≈ 0.594 µM) | – | – | – | – |
| COc1ccc(-c2cc(CN3CCSCC3)c(C)n2-c2ccc(C)cc2)cc1 | 0.5 µg/mL (≈ 1.27 µM) | 46.2 | 0.25 µg/mL (≈ 0.637 µM) | – | – | – | – |
| Cc1c(CN2CCSCC2)cc(-c2ccc(F)cc2)n1-c1ccccc1C(F)(F)F | – | 0.65 | 4 µg/mL (≈ 9.21 µM) | – | – | – | – |
| CCc1ccc(-n2c(-c3ccc(SC)cc3)cc(CN3CCSCC3)c2C)cc1 | 0.25 µg/mL (≈ 0.591 µM) | 68.72 | 0.25 µg/mL (≈ 0.591 µM) | – | – | – | – |
| CCCc1ccc(-n2c(-c3ccc(SC)cc3)cc(CN3CCSCC3)c2C)cc1 | 0.5 µg/mL (≈ 1.14 µM) | 202 | 0.125 µg/mL (≈ 0.286 µM) | – | – | – | – |
| COc1ccc(-c2cc(CN3CCSCC3)c(C)n2-c2ccc(C(C)C)cc2)cc1 | 0.25 µg/mL (≈ 0.594 µM) | 40.88 | 0.25 µg/mL (≈ 0.594 µM) | – | – | – | – |
| COc1ccc(-n2c(-c3ccc(F)cc3)cc(CN3CCSCC3)c2C)cc1 | – | 5.32 | 4 µg/mL (≈ 10.1 µM) | – | – | – | – |
| CO[C@H]1/C=C/O[C@@]2(C)Oc3c(C)c(O)c4c(O)c(c(/C=N/N5CCN(C)CC5)c(O)c4c3C2=O)NC(=O)/C(C)=C\C=C\[C@H](C)[C@H](O)[C@@H](C)[C@@H](O)[C@@H](C)[C@H](OC(C)=O)[C@@H]1C [RIFAMPIN] | 0.25 µg/mL (≈ 0.304 µM) | 828.12 | 0.25 µg/mL (≈ 0.304 µM) | 99.93% | 99.83% | 99.97% | 96.59% |

| SMILES | MIC [1] | PI [2] | MIC [3] | Activity [4] | Activity [5] | Activity [6] | Activity [7] |
| --- | --- | --- | --- | --- | --- | --- | --- |
| Cc1c(CN2CCSCC2)cc(-c2ccc(F)cc2)n1-c1ccc(C(F)(F)F)cc1 | – | 0.29 | 8 µg/mL (≈ 18.4 µM) | – | – | – | – |
| CSc1ccc(-c2cc(CN3CCSCC3)c(C)n2-c2ccc(F)cc2)cc1 | < 0.125 µg/mL | >1000 | 0.125 µg/mL (≈ 0.303 µM) | 99.72% | 99.02% | 99.81% | 96.12% |
| CSc1ccc(-n2c(-c3ccc(C)cc3)cc(CN3CCSCC3)c2C)cc1 | 1 µg/mL (≈ 2.45 µM) | 69.06 | 1 µg/mL (≈ 2.45 µM) | – | – | – | – |
| CSc1ccc(-n2c(-c3ccc(F)cc3)cc(CN3CCSCC3)c2C)cc1 | 1 µg/mL (≈ 2.42 µM) | >128 | 1 µg/mL (≈ 2.42 µM) | – | – | – | – |
| CSc1ccc(-c2cc(CN3CCSCC3)c(C)n2-c2ccc(C(C)C)cc2)cc1 | 0.5 µg/mL (≈ 1.14 µM) | 286.24 | 0.125 µg/mL (≈ 0.286 µM) | – | – | – | – |
| CCc1ccc(-c2cc(CN3CCSCC3)c(C)n2-c2ccc(SC)cc2)cc1 | 1 µg/mL (≈ 2.37 µM) | 102.96 | 0.25 µg/mL (≈ 0.591 µM) | – | – | – | – |
| CSc1ccc(-c2cc(CN3CCSCC3)c(C)n2-c2ccc(C)cc2)cc1 | 0.25 µg/mL (≈ 0.612 µM) | 73.6 | 0.25 µg/mL (≈ 0.612 µM) | – | – | – | – |
| CCCc1ccc(-c2cc(CN3CCSCC3)c(C)n2-c2ccc(SC)cc2)cc1 | 0.5 µg/mL (≈ 1.14 µM) | 359.68 | 0.25 µg/mL (≈ 0.572 µM) | – | – | – | – |
| CCCc1ccc(-c2cc(CN3CCSCC3)c(C)n2-c2ccc(OC)cc2)cc1 | 0.5 µg/mL (≈ 1.19 µM) | >512 | 0.25 µg/mL (≈ 0.594 µM) | – | – | – | – |
| COc1ccccc1-n1c(-c2ccc(F)cc2)cc(CN2CCSCC2)c1C | – | – | > 16 µg/mL | – | – | – | – |
| CSc1ccc(-n2c(-c3ccc(C(C)C)cc3)cc(CN3CCSCC3)c2C)cc1 | 0.5 µg/mL (≈ 1.14 µM) | 229.9 | 0.5 µg/mL (≈ 1.14 µM) | – | – | – | – |
| Cc1c(CN2CCSCC2)cc(-c2ccc(C(F)(F)F)cc2)n1-c1ccc(F)cc1 | – | 8.46 | 1 µg/mL (≈ 2.3 µM) | – | – | – | – |
| Cc1ccc(-c2cc(CN3CCSCC3)c(C)n2-c2ccc(F)cc2)cc1 | 0.125 µg/mL (≈ 0.328 µM) | 272.16 | 0.25 µg/mL (≈ 0.657 µM) | – | – | – | – |
| COc1ccc(-n2c(-c3ccc(C)cc3)cc(CN3CCSCC3)c2C)cc1 | 1 µg/mL (≈ 2.55 µM) | 6.57 | 2 µg/mL (≈ 5.09 µM) | – | – | – | – |
| CN[C@@H]1[C@H](O[C@H]2[C@H](O[C@H]3[C@H](O)[C@@H](O)[C@H](N=C(N)N)[C@@H](O)[C@@H]3N=C(N)N)O[C@@H](C)[C@]2(O)C=O)O[C@@H](CO)[C@H](O)[C@H]1O [STREPTOMYCIN] | 0.5 µg/mL (≈ 0.86 µM) | >2000 | 0.5 µg/mL (≈ 0.86 µM) | – | – | – | – |

— ChEMBL document CHEMBL1275336, “Identification of a novel pyrrole derivative endowed with antimycobacterial activity and protection index comparable to that of the current antitubercular drugs streptomycin and rifampin” (Bioorg Med Chem, 2010)
